Most compounds without a hit are left out; they make up all but 2.1% or so of the library.
MsrA act – activators of bovine methionine sulfoxide reductase A. actives 0.3% (n = 360,000). purified bovine MsrA, absorbance read-out. activation, % at 10.6 µM; in the data active = activation above about 7.5%;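 also: 0% = vehicle and 100% = reference activator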
VIM-2 inhibitor – inhibitors of Pseudomonas aeruginosa VIM-2 metallo-beta-lactamase. purified VIM-2, nitrocefin hydrolysis, epi-absorbance fluorescence. inhibition, % at 5.6 µM. actives 0.89% (n = 290,000);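 active = inhibition above the mean of all tested compounds plus 3 SD, cutoff set per screening run, cut at about 7.5% in these data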;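 also: red hydrolysis product quenches plate fluorescence so inhibitors raise well fluorescence; 0% = enzyme with DMSO and 100% = DMSO without enzyme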
IMP-1 inh-1 – inhibitors of Pseudomonas aeruginosa IMP-1 metallo-beta-lactamase; purified IMP-1, nitrocefin hydrolysis, epi-absorbance fluorescence; inhibition, % at 5.6 µM; actives 0.45% (n = 290,000);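 active = inhibition above the mean plus 3 SD of all compounds in the same screening run, cut at about 4.5% in these data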;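 also: 0% = IMP-1 with DMSO and 100% = DMSO wells lacking enzyme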
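System: Purified IMP-1 | Read-out basis: Percent enzyme inhibition | Controls: IMP-1 with DMSO as 0%, enzyme-free DMSO as 100% | Replicates: One well per compound | Doses: 5.6 µM nominal single concentration | Detection: Epi-absorbance fluorescence, 480 nm excitation, 530 nm emission | Incubation: 25 °C, 15 min preincubation, 25 min reaction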
PKA-R2B activ – PKA-R2B complex activation; P22694+P31323; PKA-R2B holoenzyme dissociation, Cy5-IP20 fluorescence polarization; R2B truncated from residue 108, S112A mutant; 0% DMSO only, 100% 113 µM cGMP; activation, % at 11.4 µM; actives 0.079% (n = 340,000); AID 504700;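 active = activation above a cutoff set at the mean over all compounds plus 3 SD, cut at about 18% in these data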;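 also: higher means more holoenzyme dissociation and a rise in polarization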
Target sequence (P31323 whole entry, looked up, other chains not shown, the tested form may be a part): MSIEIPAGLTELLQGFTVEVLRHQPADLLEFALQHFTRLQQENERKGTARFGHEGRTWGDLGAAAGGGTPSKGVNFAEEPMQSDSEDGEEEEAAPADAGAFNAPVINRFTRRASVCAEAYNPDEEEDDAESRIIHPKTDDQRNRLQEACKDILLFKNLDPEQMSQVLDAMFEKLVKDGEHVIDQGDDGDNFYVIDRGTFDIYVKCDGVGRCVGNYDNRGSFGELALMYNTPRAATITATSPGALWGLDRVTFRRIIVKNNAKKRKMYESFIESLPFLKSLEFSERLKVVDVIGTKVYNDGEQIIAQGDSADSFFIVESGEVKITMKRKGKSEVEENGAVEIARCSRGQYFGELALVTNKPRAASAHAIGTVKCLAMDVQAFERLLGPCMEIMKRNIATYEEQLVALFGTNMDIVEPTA
PKA-R1A activ – PKA-R1A complex activation | AID 504707 | P00514+P68181 | activation, % at 11.4 µM | PKA-R1A dissociation, Cy5-IP20 fluorescence polarization; scaled: DMSO 0%, 113 µM cGMP 100% | actives 0.083% (n = 340,000);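 active = percent activation above the mean of all tested compounds plus 3 SD, cut at about 19% in these data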;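 also: higher means more PKAc released from R1A so a rise in polarization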
MsrA inh – bovine MsrA inhibition; purified bovine MsrA, absorbance read-out; inhibition, % at 15.5 µM; actives 0.75% (n = 360,000); in the data active = inhibition above about 4.5%;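 also: 0% = vehicle wells with enzyme and 100% = reference inhibitor wells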
IMP-1 inh-2 – blocks IMP-1 metallo-beta-lactamase in VIM-2 selectivity screen; purified IMP-1, nitrocefin hydrolysis, epi-absorbance fluorescence; inhibition, % at 5.6 µM; shares compounds with VIM-2 inhibitor; 1,300 tested, under 10 active; call rule not given here;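 also: 0% = enzyme with vehicle and 100% = vehicle without enzyme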
VIM-2 FRET inh – inhibits VIM-2 in FRET assay to exclude epi-absorbance artifacts | purified VIM-2, CCF2 FRET substrate hydrolysis | inhibition, % at 5.6 µM | actives 23% (n = 1,300) | shares compounds with VIM-2 inhibitor | AID 1857;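 active = inhibition above the mean of all tested compounds plus 3 SD, cut at about 19% in these data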;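 also: 0% = VIM-2 plus DMSO and 100% = no enzyme wells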
TEM-1 counter-1 – TEM-1 inhibition, counter-screen for VIM-2 inhibitors. shares compounds with VIM-2 inhibitor. Purified TEM-1, nitrocefin hydrolysis, epi-absorbance fluorescence. inhibition, % at 5.6 µM. actives 3% (n = 1,300);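 active = inhibition above that campaign's mean inhibition plus 3 SD, cut at about 0.46% in these data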;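 also: 0% = TEM-1 with DMSO and 100% = TEM-1 with 100 µM potassium clavulanate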
Target sequence (P62593 whole entry, looked up): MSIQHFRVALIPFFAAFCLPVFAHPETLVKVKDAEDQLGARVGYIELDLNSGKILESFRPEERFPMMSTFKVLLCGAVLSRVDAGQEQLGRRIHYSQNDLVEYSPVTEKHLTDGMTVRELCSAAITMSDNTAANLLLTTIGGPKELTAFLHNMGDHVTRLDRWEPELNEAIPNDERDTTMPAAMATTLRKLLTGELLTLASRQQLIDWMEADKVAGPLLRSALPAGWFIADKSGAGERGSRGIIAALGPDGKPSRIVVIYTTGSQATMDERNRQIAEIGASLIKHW
VIM-2 inh conf – confirmation of P. aeruginosa VIM-2 metallo-beta-lactamase inhibitors; inhibition, % at 5.6 µM; shares compounds with VIM-2 inhibitor; AID 2187; actives 96% (n = 1,300); purified VIM-2, nitrocefin hydrolysis, epi-absorbance;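 active = inhibition of the VIM-2 beta-lactamase enzyme above about 11% from the earlier first-round screen, limit read from the data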;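 also: 0% = VIM-2 with DMSO and 100% = buffer wells without enzyme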
VIM-2 confirm – VIM-2 inhibition, confirmation assay. shares compounds with IMP-1 inh-1. purified VIM-2 enzyme, nitrocefin absorbance. inhibition, % at 5.6 µM. actives 73% (n = 200). AID 1860; in the data active = inhibition above about 8%;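 also: 0% = enzyme with vehicle and 100% = no enzyme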
TEM-1 counter-2 – blocks E. coli TEM-1 beta-lactamase, VIM-2 IMP-1 counter-screen. actives 50% (n = 200). inhibition, % at 5.6 µM. shares compounds with IMP-1 inh-1. nitrocefin absorbance inhibition; in the data active = inhibition above about 0.66%
IMP-1 inh conf – confirmation of P. aeruginosa IMP-1 metallo-beta-lactamase inhibitors; inhibition, % at 5.6 µM; AID 2189; shares compounds with IMP-1 inh-1; purified IMP-1 enzyme, absorbance substrate hydrolysis; actives 60% (n = 200); in the data active = inhibition above about 4.9%;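 also: 0% = enzyme with vehicle and 100% = vehicle without enzyme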
Numbers without * were called inactive.

ClCCN1CCSCC1 was read as MsrA act -4, PKA-R2B activ 5, PKA-R1A activ -4 and MsrA inh 1.
`Cc1c(C)c2ccc(OCC(=O)N3CCN(Cc4ccccc4)CC3)cc2oc1=O` gave MsrA act -5, PKA-R2B activ 0, PKA-R1A activ 1 and MsrA inh 1.
C=C(COC(C)=O)CC1CC(O)[C@]2(C)OC3CC4OC5C[C@]6(C)O[C@]7(C)CCC8OC9C[C@]%10(C)OC%11C(C)=CC(=O)OC%11CC%10OC9C[C@@H](C)C8OC7CC6O[C@]5(C)C/C=C\C4OC3CC2O1 (stereo partly drawn) was read as MsrA act 9.7*, PKA-R2B activ 6 and PKA-R1A activ -8.
`Cc1cc(OCC(=O)NCC2CCC(C(=O)O)CC2)c2c3c(c(=O)oc2c1)CCC3` (stereo not drawn) gave MsrA act -5, VIM-2 inhibitor 3, IMP-1 inh-1 -4, PKA-R2B activ 3, PKA-R1A activ -6 and MsrA inh 2.
`CCN(CC)c1ccc(/C=C/[N+](=O)[O-])cc1` gave MsrA act -2, VIM-2 inhibitor 3, IMP-1 inh-1 6.5*, PKA-R2B activ -8, PKA-R1A activ 4 and MsrA inh -1.
For O=P(O)(O)Oc1ccccc1P(=O)(c1ccccc1)c1ccccc1 the results were MsrA act -4, VIM-2 inhibitor 17*, IMP-1 inh-1 -3, PKA-R2B activ -8, PKA-R1A activ 4, MsrA inh 0, IMP-1 inh-2 -3, VIM-2 FRET inh 23*, TEM-1 counter-1 -4 and VIM-2 inh conf 21*.
`Cc1cc(=O)oc2c(C)c(OCC(=O)N3CCN(Cc4ccccc4)CC3)ccc12` gave MsrA act -13, VIM-2 inhibitor 45*, IMP-1 inh-1 -4, PKA-R2B activ 7, PKA-R1A activ 3, MsrA inh 3, IMP-1 inh-2 -3, VIM-2 FRET inh -1, TEM-1 counter-1 -8 and VIM-2 inh conf 60*.
`COc1ccc(CCNC2CCCCC2)cc1OC` gave MsrA act -2, VIM-2 inhibitor -1, IMP-1 inh-1 -2, PKA-R2B activ -4, PKA-R1A activ -3 and MsrA inh -1.
For CCOC(=O)C1CCCN(c2ccc([N+](=O)[O-])c3nonc23)C1 (stereo not drawn) the results were MsrA act -11, VIM-2 inhibitor 26*, IMP-1 inh-1 27*, PKA-R2B activ -8, PKA-R1A activ -9, MsrA inh 2, VIM-2 confirm 28*, TEM-1 counter-2 34* and IMP-1 inh conf 23*.
`C=C(CO)CC1CC(O)[C@]2(C)OC3CC4OC5C[C@]6(C)O[C@]7(C)CCC8OC9C[C@]%10(C)OC%11C(C)=CC(=O)OC%11CC%10OC9C[C@@H](C)C8OC7CC6O[C@]5(C)C/C=C\C4OC3CC2O1` (stereo partly drawn) gave MsrA act -3, VIM-2 inhibitor -2, IMP-1 inh-1 -2, PKA-R2B activ -1, PKA-R1A activ 4 and MsrA inh -1.
For CN1CCC(N(C)c2nc(-c3ccccc3)nc3ccccc23)CC1 the results were MsrA act -12, VIM-2 inhibitor 21*, IMP-1 inh-1 -6, PKA-R2B activ 0, PKA-R1A activ 3, MsrA inh 1, IMP-1 inh-2 -1, VIM-2 FRET inh -3, TEM-1 counter-1 -4 and VIM-2 inh conf 33*.
`Cc1cc(OCC(=O)NCc2cccnc2)c2c3c(c(=O)oc2c1)CCCC3` gave MsrA act -4, VIM-2 inhibitor 33*, IMP-1 inh-1 -3, PKA-R2B activ 7, PKA-R1A activ 2, MsrA inh 2, IMP-1 inh-2 -3, VIM-2 FRET inh -2, TEM-1 counter-1 -9 and VIM-2 inh conf 40*.
`CCOC(=O)[C@]12Cc3cc(C)ccc3[C@H]1N(C1CCCCC1)C(=O)c1cc(OC)ccc12` gave MsrA act -1 and MsrA inh 1.
c1ccc2c[n+](CCCCCCCCCC[n+]3ccc4ccccc4c3)ccc2c1 was read as MsrA act -2 and MsrA inh 2.
`CCC(c1nnnn1Cc1ccccc1)N1CCC2(CC1)C(=O)NCN2c1ccccc1` (stereo not drawn) gave MsrA act -1 and MsrA inh 0.
`CCCCCCC[n+]1ccc(-c2cc[n+](CCCCCCC)cc2)cc1` gave MsrA act 4, VIM-2 inhibitor -1, IMP-1 inh-1 5.0*, PKA-R2B activ -9, PKA-R1A activ -3 and MsrA inh 1.
C=CCN1C(=O)/C(=C/c2cccs2)C(=O)NC1=S was read as MsrA act -6, VIM-2 inhibitor -1, IMP-1 inh-1 -3, PKA-R2B activ 4, PKA-R1A activ -4 and MsrA inh 1.
CN(C)c1ccc(/C=C2/C(=O)NC(=O)N(Cc3ccco3)C2=O)cc1 was read as MsrA act -5, VIM-2 inhibitor -1, IMP-1 inh-1 0, PKA-R2B activ -8, PKA-R1A activ -4 and MsrA inh 3.
CCN(CC)c1ccc(/C=C2/C(=O)NC(=O)N(Cc3ccco3)C2=O)cc1 was read as MsrA act -10, VIM-2 inhibitor -2, IMP-1 inh-1 -4, PKA-R2B activ -7, PKA-R1A activ 6 and MsrA inh 4.6*.
For CCC(COC(=O)c1cc(OC)c(OC)c(OC)c1)(c1ccccc1)N(C)C (stereo not drawn) the results were MsrA act -12, VIM-2 inhibitor -6, IMP-1 inh-1 41*, PKA-R2B activ 9, PKA-R1A activ 15 and MsrA inh 1.

Assay outcomes from PubChem.
